According to article PMC3819402 (Journal of medicinal chemistry, 2013):
Entries after “also recorded” stand apart in the source; their conditions may differ. Read-outs that look alike come from different tables or passages of the source.

Key:
[1] = system: purified bovine brain tubulin; assay: In vitro tubulin polymerization; assay type: biochemical; conditions: 10 μM, 37 °C, absorbance at 340 nm over 40 min
SK BR-3 = assay: In vitro cytotoxicity, SK BR-3; assay type: cell-based; conditions: Homo sapiens, SK-BR-3, 96 h, read-out: IC50 (GI50) SK BR-3
Outline: (§1)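 Tumour cell lines were grown in DMEM or RPMI with 10% FBS and penicillin-streptomycin, then plated in twelve-well dishes. Test compound was added 24 h later at various concentrations. After 96 h, viable cells were counted by trypan blue exclusion from duplicate wells.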

SK-MEL-28 = assay: In vitro cytotoxicity, SK-MEL-28; assay type: cell-based; conditions: Homo sapiens, SK-MEL-28, 96 h, read-out: IC50 (GI50) SK-MEL-28
Outline: as §1

RF-1 = assay: In vitro cytotoxicity, RF-1; assay type: cell-based; conditions: Homo sapiens, RF1, 96 h, read-out: IC50 (GI50) RF-1
Outline: as §1

H80 = assay: In vitro cytotoxicity, H80; assay type: cell-based; conditions: Homo sapiens, 96 h, read-out: IC50 (GI50) H80
Outline: as §1

NAMALWA = assay: In vitro cytotoxicity, NAMALWA; assay type: cell-based; conditions: Homo sapiens, 96 h, read-out: IC50 (GI50) NAMALWA
Outline: as §1

MES-SA = assay: In vitro cytotoxicity, MES-SA; assay type: cell-based; conditions: Homo sapiens, 96 h, read-out: IC50 (GI50) MES-SA
MCF-7 = assay: In vitro cytotoxicity, MCF-7; assay type: cell-based; conditions: Homo sapiens, MCF7, 96 h, read-out: IC50 (GI50) MCF-7
Outline: as §1

N417 = assay: In vitro cytotoxicity, N417; assay type: cell-based; conditions: Homo sapiens, N417, 96 h, read-out: IC50 (GI50) N417
Outline: as §1

DU145 cells [2] = assay: Fluorescent tubulin staining, mitotic spindle; assay type: cell-based, human; conditions: 24 h exposure; 25 nM in Figure 2
DAUDI = assay: In vitro cytotoxicity, DAUDI; assay type: cell-based; conditions: Homo sapiens, 96 h, read-out: IC50 (GI50) DAUDI
Outline: as §1

MES-SA / DX5 = assay: Cytotoxicity in multidrug-resistant subline MES-SA/DX5; assay type: cell-based, human; conditions: all three pairs of sensitive and drug-resistant cancer cells
DU145 cells [3] = assay: PARP cleavage western blot, tumor cells; assay type: cell-based, human; conditions: tumor cell line
Outline: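 DU145 cells in 100 mm plates were treated 24 h after plating with DMSO or increasing concentrations of test compound, then collected at set time points. Frozen pellets were lysed in 0.1% Triton X-100 buffer with protease inhibitors. Equal protein was run on 10% SDS-PAGE and moved to nitrocellulose. The blot was probed with anti-PARP antibody and IRDye 800 secondary, then scanned on Odyssey for PARP cleavage.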

BT20 = assay: In vitro cytotoxicity, BT20; assay type: cell-based; conditions: Homo sapiens, BT-20, 96 h, read-out: IC50 (GI50) BT20
Outline: as §1

MIA-PaCa-2 cells = assay: Soft agar assay; assay type: cell-based, human; conditions: three weeks of growth
HCT15 = assay: In vitro cytotoxicity, HCT15; assay type: cell-based; conditions: Homo sapiens, HCT-15, 96 h, read-out: IC50 (GI50) HCT15
Outline: as §1

MOLT-4 = assay: In vitro cytotoxicity, MOLT-4; assay type: cell-based; conditions: Homo sapiens, MOLT-4, 96 h, read-out: IC50 (GI50) MOLT-4
Outline: as §1

HepG2 cells = assay: Cytotoxicity to HepG2; assay type: cell-based; conditions: 4 h exposure, Alamar Blue
various tumor cell lines = assay: Cytotoxicity across a wide spectrum of cancer cell lines; assay type: cell-based; conditions: Homo sapiens, read-out: IC50 values across tumor cell lines of Table 3
Outline: as §1

tubulin in DU145 cells = assay: In vivo; assay type: cell-based, human; conditions: for polymerized versus soluble tubulin in cells: 24 h treatment
[4] = system: BT20 human breast tumor xenograft; assay: Nude mouse xenograft assay
DU145 cells [5] = assay: Cell cycle progression by flow cytometry; assay type: cell-based, human; conditions: 24 h, propidium iodide
Outline: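 DU145 cells were grown in DMEM with 10% FBS and penicillin-streptomycin, then treated 24 h after plating. Harvest was 24 h after treatment, pooling trypsinised and non-attached cells. Cells were PBS-washed and fixed in ice-cold 70% ethanol for at least 24 h. They were stained with propidium iodide plus RNase A (0.5 mg) for 30 min at 37 °C, run on a FACScan, and analysed for cell-cycle distribution.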

normal cell line = assay: PARP cleavage, normal cell line; assay type: cell-based; conditions: data not shown
DU145 = assay: In vitro cytotoxicity, DU145; assay type: cell-based; conditions: Homo sapiens, DU-145, 96 h, read-out: IC50 (GI50) DU145
[6] = target: porcine brain tubulin, preformed microtubules (paclitaxel binding site) (Sus scrofa, UniProt P02550+P02554); assay: Competitive mass spectrometry binding assay, paclitaxel site; conditions: paclitaxel 1.2 μM, 1 mM GTP, competitor 0.1–100 μM
[7] = target: porcine brain tubulin (vinblastine binding site) (Sus scrofa, UniProt P02550+P02554); assay: Competitive mass spectrometry binding assay, vinblastine site; conditions: vinblastine 1.2 μM, no GTP; competitor 0.1–100 μM
SKOV3 = assay: In vitro cytotoxicity, SKOV3; assay type: cell-based; conditions: Homo sapiens, SK-OV-3, 96 h, read-out: IC50 (GI50) SKOV3
Outline: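 Tumour cells grown in DMEM or RPMI with 10% fetal bovine serum and 1 unit/mL penicillin-streptomycin, plated in twelve-well dishes, then dosed 24 h later with test compound at various concentrations. After 96 h, viable cells counted in duplicate wells by trypan blue exclusion.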

PC3 = assay: In vitro cytotoxicity, PC3; assay type: cell-based; conditions: Homo sapiens, PC-3, 96 h, read-out: IC50 (GI50) PC3
Outline: as §1

LNCAP = assay: In vitro cytotoxicity, LNCAP; assay type: cell-based; conditions: Homo sapiens, 96 h, read-out: IC50 (GI50) LNCAP
Outline: as §1

T47D = assay: In vitro cytotoxicity, T47D; assay type: cell-based; conditions: Homo sapiens, 96 h, read-out: IC50 (GI50) T47D
Outline: as §1

MIAPaCa2 = assay: In vitro cytotoxicity, MIAPaCa2; assay type: cell-based; conditions: Homo sapiens, MIA PaCa-2, 96 h, read-out: IC50 (GI50) MIAPaCa2
Outline: as §1

RF-48 = assay: In vitro cytotoxicity, RF-48; assay type: cell-based; conditions: Homo sapiens, RF48, 96 h, read-out: IC50 (GI50) RF-48
Outline: as §1

HCT116 = assay: In vitro cytotoxicity, HCT116; assay type: cell-based; conditions: Homo sapiens, HCT-116, 96 h, read-out: IC50 (GI50) HCT116
Outline: as §1

H187 = assay: In vitro cytotoxicity, H187; assay type: cell-based; conditions: Homo sapiens, NCI-H187, 96 h, read-out: IC50 (GI50) H187
Outline: as §1

`COc1cc(OC)c(/C=C/S(=O)(=O)Nc2ccc(OC)c(NCC(=O)O)c2)c(OC)c1` [25a, (E)-2-(2-Methoxy-5-(2-(2′,4′,6′-trimethoxyphenyl)vinylsulfonamido)phenylamino)acetic acid] was tested, and the tubulin polymerization [1] was “completely inhibit tubulin polymerization”.
`COc1ccc(NS(=O)(=O)/C=C/c2c(OC)cc(OC)cc2OC)cc1` [6i, (E)-N-(4-Methoxyphenyl)-2-(2′,4′,6′-trimethoxyphenyl)ethenesulfonamide] gave an IC50 (SK BR-3) of 50 nM, an IC50 (SK-MEL-28) of 50 nM and an IC50 (RF-1) of 50 nM. For the same compound, the IC50 (H80) was 100 nM, the IC50 (NAMALWA) was 100 nM and the IC50 (MES-SA) was 50 nM. The IC50 (MCF-7) was 50 nM and the IC50 (N417) was 50 nM.
`COC(=O)Nc1nc2cc(C(=O)c3cccs3)ccc2[nH]1` [nocodazole, Nocodazole, reference compound] was tested, and the tubulin polymerization [1] was “completely inhibit tubulin polymerization”.
In the case of `O=c1cc[nH]c(=S)[nH]1` [2-thiouracil, 2-Thiouracil, reference compound], the “LD50 to Caco-2 cells” value (Caco-2 cells; human, Caco-2, 1 h) is reported as over 1000 µM.
In the case of `COc1cc(OC)c(/C=C/S(=O)(=O)Nc2ccc(OC)c(N)c2)c(OC)c1` [6t, (E)-N-(3-Amino-4-methoxyphenyl)-2-(2′,4′,6′-trimethoxyphenyl)ethenesulfonamide], the “effect on microtubule cytoskeleton / mitotic spindle” value (DU145 cells [2]) is reported as “complete depolymerization of the microtubule cytoskeleton”, the “LD50 to Caco-2 cells” value (Caco-2 cells; one hour incubation, Alamar Blue) is reported as over 1000 µM and the IC50 (DAUDI) is reported as 8 nM. For the same compound, the resistance factors (MES-SA / DX5) was under 2, the PARP cleavage (DU145 cells [3]) was “Full length PARP gets cleaved” and the IC50 (BT20) was 8 nM. The “anchorage-independent growth in soft agar” value (MIA-PaCa-2 cells) was “inhibition of anchorage-independent growth of tumor cells in a dose dependent manner”, the IC50 (HCT15) was 8 nM and the IC50 (SK-MEL-28) was 8 nM. The IC50 (MOLT-4) was 8 nM, the “LD50 to HepG2 cells” value (HepG2 cells) was over 1000 µM and the IC50 (various tumor cell lines) was 3 to 10 nM. The “polymerized versus soluble tubulin in cells” value (tubulin in DU145 cells) was “concentration-dependent depolymerization of tubulin; also recorded: completely inhibits the polymerization of tubulin”, the “tubulin depolymerization in paclitaxel pre-treated cells” value (tubulin in DU145 cells; paclitaxel 24 h, then compound 4 h) was “effective at depolymerizing paclitaxel induced polymerized tubulin” and the “tumor growth in xenograft” value ([4]; 20 mg/kg IP every other day, 6 injections, female nude mice) was “readily inhibited tumor growth”. The body weight ([4]; 20 mg/kg IP, xenograft study) was “no body weight loss of more than 10%; also recorded: no reduction in body weight”, the tubulin polymerization [1] was “completely inhibit tubulin polymerization” and the IC50 (NAMALWA) was 8 nM. The cell cycle distribution (DU145 cells [5]; 0.005 μM) was “accumulated in the G2/M phase”, the cell cycle distribution (DU145 cells [5]; 0.02 μM) was “a majority of cells showed G2/M arrest” and the “PARP cleavage in normal cell line” value (normal cell line) was “no PARP cleavage”. For the same compound, the IC50 (DU145) was 8 nM, the “competition with paclitaxel binding to tubulin” value [6] was “did not compete” and the “competition with vinblastine binding to tubulin” value [7] was “did not compete”. It also gave an IC50 (SKOV3) of 8 nM, an IC50 (PC3) of 8 nM and an IC50 (LNCAP) of 8 nM. The IC50 (T47D) was 8 nM.
In the case of `CC(=O)O[C@H]1C(=O)[C@@]2(C)[C@H]([C@H](OC(=O)c3ccccc3)[C@]3(O)C[C@H](OC(=O)[C@H](O)[C@@H](NC(=O)c4ccccc4)c4ccccc4)C(C)=C1C3(C)C)[C@]1(OC(C)=O)CO[C@@H]1C[C@@H]2O` [Paclitaxel, reference compound], the “polymerized versus soluble tubulin in cells” value (tubulin in DU145 cells) is reported as “induced a shift from soluble to polymerized tubulin” and the tubulin polymerization [1] is reported as “strong increase in turbidity”.
With `CC[C@]1(O)C[C@H]2CN(CCc3c([nH]c4ccccc34)[C@@](C(=O)OC)(c3cc4c(cc3OC)N(C=O)[C@H]3[C@@](O)(C(=O)OC)[C@H](OC(C)=O)[C@]5(CC)C=CCN6CC[C@]43[C@@H]65)C2)C1` [vincristine, reference compound] the “competition with vinblastine binding to tubulin” value [7] was “effectively competed”.
Compound `COc1cc(OC)c(/C=C/S(=O)(=O)Nc2ccc(OC)c(O)c2)c(OC)c1` [6p, (E)-N-(3-Hydroxy-4-methoxyphenyl)-2-(2′,4′,6′-trimethoxyphenyl)ethenesulfonamide] has an IC50 (MIAPaCa2) of 10 nM, an IC50 (RF-48) of 10 nM and an IC50 (RF-1) of 10 nM. The IC50 (HCT116) was 10 nM, the IC50 (N417) was 10 nM and the IC50 (H187) was 10 nM.
For `CC(=O)O[C@@]12CO[C@@H]1C[C@H](O)[C@@]1(C)C(=O)[C@H](O)C3=C(C)[C@@H](OC(=O)[C@H](O)[C@@H](NC(=O)OC(C)(C)C)c4ccccc4)C[C@@](O)([C@@H](OC(=O)c4ccccc4)[C@H]21)C3(C)C.O.O.O` [docetaxel, reference compound], the “competition with paclitaxel binding to tubulin” value [6] was “effectively competed”.
For `COc1cc(OC)c(/C=C/S(=O)(=O)Nc2ccc(OC)c(NC(C)(C)C(=O)O)c2)c(OC)c1` [25c, (E)-2-(2-Methoxy-5-(2-(2′,4′,6′-trimethoxyphenyl)vinylsulfonamido)phenylamino)-2-methylpropanoic acid], the IC50 (DAUDI) was 30 nM, the resistance factors (MES-SA / DX5) was under 2 and the IC50 (MOLT-4) was 30 nM. The tubulin polymerization [1] was “completely inhibit tubulin polymerization” and the IC50 (N417) was 30 nM.
